# Assay outcomes: PubChem BioAssay, several laboratories
# This is a sample that favours compounds with a hit; in the whole collection about 2.2% have one here.
# NadD inh: NadD (S. aureus) enzyme inhibition | 0.78% of 360,000 active | purified NadD enzyme, colorimetric absorbance read-out | inhibition, % at 20 µM; in the data active means inhibition above about 26%
# rCAG RNA binder: molecules binding r(CAG) RNA repeats | r(CAG) RNA repeat, TO-PRO-1 dye displacement fluorescence | inhibition, % at 3 µM | 1.3% of 370,000 active;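 active means inhibition above the plate cutoff, the mean of all test compounds on that plate plus 3 SD, cut at about 35% in these data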;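 further: 0% = DMSO alone and 100% = 100 µM mitoxantrone as full dye displacement; higher means more dye released from RNA so lower well fluorescence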
# ARFGAP1 inh: rat ARFGAP1 inhibition. inhibition, % at 16.5 µM. 0.26% of 360,000 active. Arfgap1-stimulated ARF1 GTP hydrolysis, GDP FP detection;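 active means inhibition above a per-plate limit, mean inhibition of low control wells plus 3 SD, cut at about 25% in these data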;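 further: 0% = DMSO wells with enzyme and 100% = wells lacking Arfgap1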
# Target sequence (Q62848 1-136 limits assumed): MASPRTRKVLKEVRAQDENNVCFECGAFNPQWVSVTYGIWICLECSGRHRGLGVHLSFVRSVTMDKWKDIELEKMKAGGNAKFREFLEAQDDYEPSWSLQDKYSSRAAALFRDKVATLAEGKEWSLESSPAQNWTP
#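 Material: rat Arfgap1 catalytic domain, aa 1-136; also added: human ARF1(Δ1-17)-GTP substrate; compound dosing: one concentration, 16.5 µM, DMSO 1.26%; incubation: GTP hydrolysis reaction 2 h at 25 °C; measured by: Tracer-displacement fluorescence polarization with EDTA stop, 620/688 nm; evaluation: % inhibition from polarization; repeats: one replicate per compound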
# ASAP1 inh: blocks human ASAP1-stimulated Arf1 GTP hydrolysis; GDP FP detection; inhibition, % at 16.5 µM; 0.19% of 360,000 active; in the data active means inhibition above about 25%;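 further: 0% = vehicle with enzyme and substrate and 100% = no enzyme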
# NadD conf: NadD (S. aureus) inhibition, single concentration confirmation. shares compounds with NadD inh. purified S. aureus NadD, colorimetric enzyme assay. inhibition, % at 20 µM. 13% of 2,000 active. AID 624309; in the data active means inhibition mostly above about 42%, no sharp cut-off; inactive means mostly below about 42%
# * = called active by the depositor; i = inactive; x = no result shown.
SMILES,NadD inh,rCAG RNA binder,ARFGAP1 inh,ASAP1 inh,NadD conf
C=CCn1c(=O)/c(=C/c2ccc(C)o2)s/c1=C(/C#N)C(=O)c1ccccc1,30*,26,15,8,3
COc1ccc(-n2c(SCC(=O)Nc3ccc4c(c3)OCO4)nc3ccccc3c2=O)cc1,7,4,-3,3,x
Cc1ccc(Nc2nnc(SCC(=O)Nc3ncc(S(=O)(=O)c4ccc([N+](=O)[O-])cc4)s3)s2)cc1,45*,15,6,8,8
O=C(NC1CCCCN(Cc2cccc(C(F)(F)F)c2)C1=O)c1cccc(F)c1 (centres undefined),x,0,x,x,x
CC(=O)Nc1ccc(NC2=Nc3ccccc3N3C2=Nc2c(c(C)nn2-c2ccccc2)C3c2ccccc2)cc1 (centres undefined),37*,5,5,-6,31
COc1ccc2c(Cl)c(C(=O)OCC(=O)c3ccc4c(c3)NC(=O)CO4)sc2c1Cl,40*,3,7,-1,0
Cc1nn(Cc2ccc(Cl)c(Cl)c2)c(C)c1NC(=O)c1cn(-c2ccccc2)nc1-c1ccccc1,33*,5,2,12,34
CSc1ncc(CN2CCCC(C(=O)Nc3ccc(-c4ccco4)cc3)C2)cn1 (centres undefined),47*,17,2,11,19
O=[N+]([O-])c1ccc(N2CCN(S(=O)(=O)c3ccc(Cl)cc3)CC2)cc1NCc1cccnc1,32*,-1,16,5,23
O=C(Nc1ccc(Br)cc1)c1cccc(S(=O)(=O)Nc2cnc3ccccc3c2)c1,13,80*,16,20,x
CC1(C(=O)NS(=O)(=O)c2cccs2)CCN1C(=O)C1(c2ccc(Cl)cc2)CCC1 (centres undefined),-7,28,1,-12,x
COc1cccc2sc(Nc3nc(-c4ccccn4)cs3)nc12,35*,x,x,x,x
Cc1onc(-c2c(Cl)cccc2Cl)c1C(=O)NN1CCCCCC1,-1,0,-6,14,x
Fc1cccc2sc(Nc3nc4cc5c(cc4s3)OCCO5)nc12,28,11,9,6,x
Nc1[nH]c(C(=O)c2ccc(Br)cc2)c(-c2ccc(Br)cc2)c1C(=O)NCCc1c[nH]c2ccccc12,50*,11,6,3,39
COc1cc(C2C3=C(CCCC3=O)Nc3[nH]n(-c4ccccc4)c(=O)c32)cc(OC)c1OC (centres undefined),-23,5,11,-1,x
COc1ccc(C2CC(=O)C(c3cccc(C)c3)=CN2Cc2ccccc2)cc1 (centres undefined),x,3,-1,14,x
COc1ccc(-c2csc3ncnc(N4CCN(S(=O)(=O)c5cccc(Br)c5)CC4)c23)cc1,31*,4,-1,1,18
Cc1sc(NC(=O)Cc2ccc3c(c2)OCO3)nc1-c1ccc2c(c1)CCN2C(=O)c1ccc(F)cc1,35*,14,6,-5,28
COc1ccc(S(=O)(=O)N2CCC(C(=O)N[C@@H](C)C(=O)NCc3ccco3)CC2)cc1,1,-1,10,-6,x
CCCC(=O)N(Cc1cc2cc(OC)ccc2[nH]c1=O)c1ccccc1OC,0,-1,-1,1,x
CC(C)C[C@@H]1COc2cc(N3CCC[C@H]3CO)ccc2S(=O)(=O)N1,-3,1,4,-7,x
COc1cc(NCCCCCCN)c2ncccc2c1OC,51*,7,14,-11,22
COc1cc(OC)cc(-c2c(C#Cc3ccsc3)c3cc(-c4cccc5[nH]cc(C=O)c45)ccc3n2C)c1,46*,20,2,21,29
O=C(O)CN1C(=O)/C(=C\c2cccc(OC(=O)c3ccco3)c2)SC1=S,0,28,-9,-12,x
Cc1cc(SCC(=O)c2ccc3c(c2)OCO3)nc2ccccc12,3,9,12,8,x
CCc1ccc(S(=O)(=O)/N=C2\C=C(Nc3ccc(C(=O)O)cc3)C(=O)c3ccccc32)cc1,-1,89*,-9,-1,x
CCOc1ccc(/C=C/C2=Cc3c(sc(NC(=O)CSc4n[nH]c(N)n4)c3C#N)C(C)(C)C2)cc1,58*,43*,-8,5,26
C[C@@H]1OCN(C)[C@H]2C[C@H]3c4[nH]c5cccc(-c6cccc(F)c6)c5c4CCN3C(=O)[C@@H]12,x,3,x,x,x
